Assay results reported in ChEMBL document CHEMBL1151761, “Radiohalogenated prostate-specific membrane antigen (PSMA)-based ureas as imaging agents for prostate cancer” (J Med Chem, 2008).

Legend:
Assay type in all cases: ADME, organism-based
[1] = Biodistribution in small intestine of PSMA expressing human PC3 PIP and PSMA deficient human PC3 flu cells xenografted SCID mouse at 2 uCi, iv after 30 mins; settings: in vivo, 0.5 h
How it was run: (§1)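 Male SCID mice carried subcutaneous PSMA+ PC-3 PIP (left shoulder) and PC-3 flu (right shoulder) xenografts, 1-5 × 10^6 cells in HBSS, and were used at 3-5 mm tumor diameter. Tail-vein injection of 2 µCi radioligand; four mice per time point, killed by cervical dislocation. %ID/g from a standard dilution of the dose, decay-corrected, mean ± SD; PIP tumor:organ ratios.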

[2] = Ratio of drug level in tumor to pancreas of human PSMA expressing PC3 PIP and PSMA deficient human PC3 flu cells xenografted SCID mouse at 2 uCi, iv after 60 mins; settings: in vivo, 1 h
How it was run: (§2)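 Male SCID mice carried subcutaneous xenografts: PSMA+ PC-3 PIP behind the left shoulder and PSMA− PC-3 flu behind the right, 1–5 × 10^6 cells in HBSS. Mice were used at 3–5 mm tumor diameter. 2 μCi was given by tail vein, and 4 mice per time point were killed by cervical dislocation. %ID/g came from a standard dilution of the dose, decay-corrected. Ratio is PIP tumor %ID/g to organ %ID/g.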

[3] = Ratio of drug level in tumor to small intestine of human PSMA expressing PC3 PIP and PSMA deficient human PC3 flu cells xenografted SCID mouse at 2 uCi, iv after 30 mins; settings: in vivo, 0.5 h; how it was run: as §2
[4] = Ratio of drug level in tumor to spleen of human PSMA expressing PC3 PIP and PSMA deficient human PC3 flu cells xenografted SCID mouse at 2 uCi, iv after 60 mins; settings: in vivo, 1 h; how it was run: as §2
Urinary bladder = experiment: Biodistribution in bladder of PSMA expressing human PC3 PIP and PSMA deficient human PC3 flu cells xenografted SCID mouse at 2 uCi, iv after 60 mins; settings: in vivo, 1 h
[5] = Ratio of drug level in PC3 PIP tumor to PC3 flu tumor of human PSMA expressing PC3 PIP and PSMA deficient human PC3 flu cells xenografted SCID mouse at 2 uCi, iv after 30 mins; settings: in vivo, 0.5 h; how it was run: as §1
[6] = Ratio of drug level in tumor to heart of human PSMA expressing PC3 PIP and PSMA deficient human PC3 flu cells xenografted SCID mouse at 2 uCi, iv after 60 mins; settings: in vivo, 1 h; how it was run: as §1
[7] = Biodistribution in PC3 flu tumor of PSMA expressing human PC3 PIP and PSMA deficient human PC3 flu cells xenografted SCID mouse at 2 uCi, iv after 30 mins; settings: in vivo, 0.5 h; how it was run: as §1
[8] = Ratio of drug level in tumor to bladder of human PSMA expressing PC3 PIP and PSMA deficient human PC3 flu cells xenografted SCID mouse at 2 uCi, iv after 30 mins; settings: in vivo, 0.5 h; how it was run: as §1
[9] = Ratio of drug level in tumor to kidney of human PSMA expressing PC3 PIP and PSMA deficient human PC3 flu cells xenografted SCID mouse at 2 uCi, iv after 5 hrs; settings: in vivo; how it was run: as §1
[10] = Ratio of drug level in tumor to kidney of human PSMA expressing PC3 PIP and PSMA deficient human PC3 flu cells xenografted SCID mouse at 2 uCi, iv after 30 mins; settings: in vivo, 0.5 h; how it was run: as §1
[11] = Biodistribution in PC3 PIP tumor of PSMA expressing human PC3 PIP and PSMA deficient human PC3 flu cells xenografted SCID mouse at 2 uCi, iv after 30 mins; settings: in vivo, 0.5 h; how it was run: as §1
Kidney [12] = experiment: Biodistribution in kidney of PSMA expressing human PC3 PIP and PSMA deficient human PC3 flu cells xenografted SCID mouse at 2 uCi, iv after 30 mins; settings: in vivo, 0.5 h
[13] = Ratio of drug level in tumor to liver of human PSMA expressing PC3 PIP and PSMA deficient human PC3 flu cells xenografted SCID mouse at 2 uCi, iv after 30 mins; settings: in vivo, 0.5 h; how it was run: as §1
[14] = Ratio of drug level in tumor to small intestine of human PSMA expressing PC3 PIP and PSMA deficient human PC3 flu cells xenografted SCID mouse at 2 uCi, iv after 5 hrs; settings: in vivo; how it was run: as §2
[15] = Ratio of drug level in tumor to stomach of human PSMA expressing PC3 PIP and PSMA deficient human PC3 flu cells xenografted SCID mouse at 2 uCi, iv after 5 hrs; settings: in vivo; how it was run: as §2
Kidney [16] = experiment: Biodistribution in kidney of PSMA expressing human PC3 PIP and PSMA deficient human PC3 flu cells xenografted SCID mouse at 2 uCi, iv after 5 hrs; settings: in vivo
[17] = Ratio of drug level in tumor to stomach of human PSMA expressing PC3 PIP and PSMA deficient human PC3 flu cells xenografted SCID mouse at 2 uCi, iv after 30 mins; settings: in vivo, 0.5 h; how it was run: as §2
[18] = Ratio of drug level in tumor to blood of human PSMA expressing PC3 PIP and PSMA deficient human PC3 flu cells xenografted SCID mouse at 2 uCi, iv after 2 hrs
How it was run: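 Male SCID mice carried subcutaneous xenografts of PSMA+ PC-3 PIP cells behind the left shoulder and PSMA− PC-3 flu cells behind the right (1–5 × 10^6 cells in HBSS), used at a tumour diameter of 3–5 mm. Each mouse received 2 μCi of radioiodinated tracer via the tail vein. Tissues were harvested at each time point for %ID/g against a standard dilution of the dose, decay-corrected. Ratios are PIP tumour:organ.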

Heart = experiment: Biodistribution in heart of PSMA expressing human PC3 PIP and PSMA deficient human PC3 flu cells xenografted SCID mouse at 2 uCi, iv after 2 hrs; settings: in vivo
[19] = Ratio of drug level in PC3 PIP tumor to PC3 flu tumor of human PSMA expressing PC3 PIP and PSMA deficient human PC3 flu cells xenografted SCID mouse at 2 uCi, iv after 60 mins; settings: in vivo, 1 h; how it was run: as §1
[20] = Biodistribution in PC3 PIP tumor of PSMA expressing human PC3 PIP and PSMA deficient human PC3 flu cells xenografted SCID mouse at 2 uCi, iv after 5 hrs; settings: in vivo
Blood [21] = experiment: Biodistribution in blood of PSMA expressing human PC3 PIP and PSMA deficient human PC3 flu cells xenografted SCID mouse at 2 uCi, iv after 2 hrs; settings: in vivo
Blood [22] = experiment: Biodistribution in blood of PSMA expressing human PC3 PIP and PSMA deficient human PC3 flu cells xenografted SCID mouse at 2 uCi, iv after 60 mins; settings: in vivo, 1 h
Lung = experiment: Biodistribution in lung of PSMA expressing human PC3 PIP and PSMA deficient human PC3 flu cells xenografted SCID mouse at 2 uCi, iv after 5 hrs; settings: in vivo
[23] = Ratio of drug level in tumor to heart of human PSMA expressing PC3 PIP and PSMA deficient human PC3 flu cells xenografted SCID mouse at 2 uCi, iv after 5 hrs; settings: in vivo; how it was run: as §1
[24] = Ratio of drug level in tumor to bladder of human PSMA expressing PC3 PIP and PSMA deficient human PC3 flu cells xenografted SCID mouse at 2 uCi, iv after 5 hrs; settings: in vivo; how it was run: as §1
[25] = Ratio of drug level in PC3 PIP tumor to PC3 flu tumor of human PSMA expressing PC3 PIP and PSMA deficient human PC3 flu cells xenografted SCID mouse at 2 uCi, iv after 2 hrs; settings: in vivo; how it was run: as §1

Structure (SMILES): O=C(O)CC[C@H](NC(=O)N[C@@H](CCCCNC(=O)c1ccc([18F])cc1)C(=O)O)C(=O)O
- Drug uptake [1]: 1.7 % ID/g
- Ratio [2]: 21
- Ratio [3]: 5
- Ratio [4]: 1
- Drug uptake (Urinary bladder): 17 % ID/g
- Ratio [5]: 11
- Ratio [6]: 35
- Drug uptake [7]: 0.8 % ID/g
- Ratio [8]: 1
- Ratio [9]: 0.3
- Ratio [10]: 0.1
- Drug uptake [11]: 8.6 % ID/g
- Drug uptake (Kidney [12]): 72 % ID/g
- Ratio [13]: 1
- Ratio [14]: 35
- Ratio [15]: 88
- Drug uptake (Kidney [16]): 14 % ID/g
- Ratio [17]: 11
- Kp at 2 h [18]: 9
- Drug uptake (Heart): 0.15 % ID/g
- Ratio [19]: 21
- Drug uptake [20]: 3.5 % ID/g
- Drug uptake (Blood [21]): 0.4 % ID/g
- Drug uptake (Blood [22]): 0.7 % ID/g
- Drug uptake (Lung): 0.1 % ID/g
- Ratio [23]: 117
- Ratio [24]: 0.7
- Ratio [25]: 15
